Shown are actives, neighbours in structure and some others; about 3.2% of the full set was active somewhere.
ABHD4 inh = inhibits mouse alpha/beta hydrolase domain 4 | Q8VD66 | hit rate 0.54% among 370,000 | AID 720543 | inhibition, % at 8.92 µM | purified mABHD4, FP-Rh probe fluorescence polarization;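 active = inhibition exceeding the mean over every tested compound plus 3 SD, cut at about 30% in these data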;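 also: 0% = plate median of compound wells and 100% = S159A mutant with DMSO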
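Assay system: wild-type mouse ABHD4 protein; compound: single nominal dose of 8.92 µM, 0.89% DMSO final; schedule: 45 min + 60 min at 25 °C; measured by: FP readout, ex 525 nm / em 598 nm; evaluation: % inhibition of FP-Rh probe binding versus controls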
DAGLB inhibitor = blocks human DAGLB lipase activity; Q8NCG7; HEK293T DAGLB membrane lysate, EnzChek fluorogenic substrate; inhibition, % at 5.17 µM; hit rate 0.059% among 340,000; AID 504411; in the data active = inhibition above about 34%;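 also: 0% = enzyme with vehicle and 100% = wells lacking enzyme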
Target sequence (Q8NCG7 whole entry, looked up): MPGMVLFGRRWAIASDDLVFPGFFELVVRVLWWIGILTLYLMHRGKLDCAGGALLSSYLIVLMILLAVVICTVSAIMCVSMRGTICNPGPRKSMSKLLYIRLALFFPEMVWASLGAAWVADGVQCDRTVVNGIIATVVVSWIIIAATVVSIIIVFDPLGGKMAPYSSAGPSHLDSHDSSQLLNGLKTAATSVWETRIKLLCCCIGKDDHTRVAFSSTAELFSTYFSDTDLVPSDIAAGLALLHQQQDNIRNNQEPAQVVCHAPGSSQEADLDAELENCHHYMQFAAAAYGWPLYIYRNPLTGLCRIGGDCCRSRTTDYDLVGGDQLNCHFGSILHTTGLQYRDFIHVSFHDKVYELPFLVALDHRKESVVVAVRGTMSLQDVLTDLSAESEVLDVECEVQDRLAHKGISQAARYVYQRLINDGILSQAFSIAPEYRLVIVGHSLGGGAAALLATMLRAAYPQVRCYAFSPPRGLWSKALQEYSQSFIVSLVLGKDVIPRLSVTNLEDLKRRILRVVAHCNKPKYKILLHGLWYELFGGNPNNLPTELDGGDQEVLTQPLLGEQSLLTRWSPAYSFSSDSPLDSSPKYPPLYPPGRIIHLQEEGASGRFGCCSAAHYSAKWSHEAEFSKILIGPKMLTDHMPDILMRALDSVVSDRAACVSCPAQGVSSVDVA
rCAG binder = binds r(CAG) RNA repeats; hit rate 1.3% among 370,000; inhibition, % at 3 µM; r(CAG) RNA repeat, TO-PRO-1 dye displacement fluorescence;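 active = inhibition above the plate cutoff, the mean of all test compounds on that plate plus 3 SD, cut at about 35% in these data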;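 also: 0% = DMSO alone and 100% = 100 µM mitoxantrone as full dye displacement; higher means more dye released from RNA so lower well fluorescence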
HTRA1 inhibitor = HTRA1 (human) protease inhibition; hit rate 0.5% among 340,000; recombinant HTRA1, FP-rhodamine activity-based probe, fluorescence polarization; inhibition, % at 5.96 µM; AID 504803; in the data active = inhibition above about 36%;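 also: 0% = enzyme with DMSO and 100% = wells lacking enzyme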
LEDGF integ inh = blocks HIV-1 LEDGF/p75-dependent DNA integration; TR-FRET IN-LEDGF/p75 DNA integration, Eu/Cy5; inhibition, % at 3.7 µM; hit rate 0.64% among 370,000; AID 743269;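 active = inhibition above the screen-wide mean plus 3 SD, cut at about 13% in these data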;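 also: signal is the Cy5 over europium emission ratio at 671 and 618 nm; 0% = plate median of compound wells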
PRMT1 FP inh = blocks human protein arginine methyltransferase 1. recombinant PRMT1, activity-based probe fluorescence polarization. hit rate 1.3% among 370,000. inhibition, % at 2.79 µM. AID 652257;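 active = inhibition above about 21% made by adding two undisclosed values, limit read from the data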
PRMT1 confirm = PRMT1 (human) inhibition, FP confirmation; inhibition, % at 2.79 µM; recombinant His-PRMT1, activity-based probe fluorescence polarization; shares compounds with PRMT1 FP inh; AID 687036; hit rate 42% among 3,300;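 active = mean inhibition across replicates above the hit cutoff derived for the earlier primary screen, cut at about 22% in these data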
Starred values were filed as active, the others as inactive.

Cc1ccc(NC(=O)c2ccc3c(=O)n4c(nc3c2)CCC4)cc1F was read as ABHD4 inh -3, DAGLB inhibitor -1, rCAG binder 5, HTRA1 inhibitor -7, LEDGF integ inh 0 and PRMT1 FP inh -3.
`C[C@@H]1C=C(C(=O)NCc2nc3ccccc3[nH]2)O[C@H](OCCCCO)C1` gave ABHD4 inh 9, DAGLB inhibitor -2, rCAG binder 0, HTRA1 inhibitor 5, LEDGF integ inh -1, PRMT1 FP inh 47* and PRMT1 confirm 33*.
Screening O=[N+]([O-])c1cc(S(=O)(=O)NCc2ccco2)ccc1NN=Cc1ccccn1 returned ABHD4 inh 1, rCAG binder -1, LEDGF integ inh 2 and PRMT1 FP inh -4.
For Cc1cc(Cl)ccc1N=c1ssnc1Cl the results were ABHD4 inh -13, DAGLB inhibitor 3, rCAG binder 7, HTRA1 inhibitor 3, LEDGF integ inh 5, PRMT1 FP inh 44* and PRMT1 confirm 94*.
`COc1ccc(N2C(=O)CC(Sc3nc4ccccc4s3)C2=O)cc1` (configuration not stated) gave ABHD4 inh -8, DAGLB inhibitor 0, rCAG binder 13, HTRA1 inhibitor -10, LEDGF integ inh 4, PRMT1 FP inh 35* and PRMT1 confirm 4.
Screening COc1ccc(CCN(/C=C2\Sc3ccccc3C2=O)C(C)=O)cc1OC returned ABHD4 inh -13, rCAG binder 0, LEDGF integ inh -3, PRMT1 FP inh 67* and PRMT1 confirm 45*.
Cc1cc2c(cc1C)-c1c(ssc1=Nc1ccc(S(N)(=O)=O)cc1)C(C)(C)N2 was read as ABHD4 inh 1, DAGLB inhibitor 2, rCAG binder 13, HTRA1 inhibitor 12, LEDGF integ inh -1 and PRMT1 FP inh 0.
CC(C)CN1CCC(=O)N([C@H](CN=[N+]=[N-])Cc2ccccc2)CC1 was read as ABHD4 inh -1, DAGLB inhibitor 0, rCAG binder -4, HTRA1 inhibitor 1, LEDGF integ inh 3 and PRMT1 FP inh -1.
`CCS(=O)(=O)c1ccc2oc(Nc3ccc(OC)c(OC)c3)nc2c1` gave ABHD4 inh -2, DAGLB inhibitor 1, rCAG binder 5, HTRA1 inhibitor -4, LEDGF integ inh -2 and PRMT1 FP inh 4.
For CC(=O)Oc1ccc(N2C(=O)C3C4C=CC(O4)C3C2=O)cc1 (configuration not stated) the results were ABHD4 inh 11, DAGLB inhibitor 1, rCAG binder 0, HTRA1 inhibitor 5, LEDGF integ inh -1, PRMT1 FP inh 95* and PRMT1 confirm 27*.
Screening CN(C)S(=O)(=O)n1cnc([C@H]2c3c(ncn3Cc3ccccc3)C[C@H]3COC(=O)[C@@H]32)c1 returned ABHD4 inh 3, DAGLB inhibitor -2, rCAG binder -4, HTRA1 inhibitor -8, LEDGF integ inh 2 and PRMT1 FP inh 2.
Cc1ccccc1-n1nc(C(=O)O)c(C)c(C#N)c1=O was read as ABHD4 inh 5, DAGLB inhibitor -2, rCAG binder 4, HTRA1 inhibitor -1, LEDGF integ inh -1 and PRMT1 FP inh -2.
`COC(=O)[C@@]1(Sc2ccc(C)cc2)CC(=O)N(C(=O)C2CC2)[C@@H]1c1ccccc1` gave ABHD4 inh 2, rCAG binder 2, LEDGF integ inh -4, PRMT1 FP inh 55* and PRMT1 confirm 58*.
Screening CC(C)(C)C(CCl)C(=O)NN=C(c1ccccc1)c1ccccc1 (configuration not stated) returned ABHD4 inh 5, DAGLB inhibitor -3, rCAG binder 3, HTRA1 inhibitor 1, LEDGF integ inh -1 and PRMT1 FP inh 1.
CCCN1CNC(=S)N(CC2CCCO2)C1 (configuration not stated) was read as ABHD4 inh 4, DAGLB inhibitor -2, rCAG binder -3, HTRA1 inhibitor 3, LEDGF integ inh -4, PRMT1 FP inh 67* and PRMT1 confirm -4.
`CCC1SC(N)=NC1=O` (configuration not stated) gave ABHD4 inh 11, DAGLB inhibitor -1, rCAG binder -1, HTRA1 inhibitor -1, LEDGF integ inh 2 and PRMT1 FP inh -1.
For COc1cc2c(cc1OC)C(c1ccccc1O)N(C1CC(=O)N(c3ccccc3)C1=O)CC2 (configuration not stated) the results were ABHD4 inh -11, DAGLB inhibitor 0, rCAG binder 9, HTRA1 inhibitor -9, LEDGF integ inh -1, PRMT1 FP inh 83* and PRMT1 confirm 19.
For CN1CCc2nc(SCC(=O)Nc3cccc(F)c3)c(C#N)c(-c3cccs3)c2C1 the results were ABHD4 inh 5, DAGLB inhibitor -5, rCAG binder 19, HTRA1 inhibitor -5, LEDGF integ inh 2, PRMT1 FP inh 65* and PRMT1 confirm 23*.
Screening O=C1C=CC(=O)N1CCCCCCCCCCN1C(=O)C=CC1=O returned ABHD4 inh -2, DAGLB inhibitor 2, rCAG binder 0, HTRA1 inhibitor -3, LEDGF integ inh 4, PRMT1 FP inh 82* and PRMT1 confirm 98*.
For COc1cccc(N2C(=O)CC(N3CCC(c4nc5ccccc5[nH]4)CC3)C2=O)c1 (configuration not stated) the results were ABHD4 inh -8, DAGLB inhibitor 1, rCAG binder 2, HTRA1 inhibitor -2, LEDGF integ inh -4, PRMT1 FP inh 60* and PRMT1 confirm 0.
Screening COCCCNC(=S)N(CCCN(C)C)Cc1cc2cc3c(cc2[nH]c1=O)OCCO3 returned ABHD4 inh -1, DAGLB inhibitor -2, rCAG binder 3, HTRA1 inhibitor 2, LEDGF integ inh 4 and PRMT1 FP inh 3.
Screening COc1cc(CNc2ccc3[nH]c(=O)[nH]c3c2)ccc1OCc1ccccc1F returned ABHD4 inh 10, DAGLB inhibitor 2, rCAG binder 3, HTRA1 inhibitor 10, LEDGF integ inh -8, PRMT1 FP inh 29* and PRMT1 confirm 10.
CC[n+]1c(C)sc2c(C)cc(C)cc21 was read as ABHD4 inh -2, DAGLB inhibitor -1, rCAG binder -3, HTRA1 inhibitor 4, LEDGF integ inh -5, PRMT1 FP inh 46* and PRMT1 confirm 20.
For CCOC(=O)C(=C1Nc2ccccc2N1)n1c(-c2cnccn2)nc2ccccc21 the results were ABHD4 inh 1, rCAG binder 4, LEDGF integ inh 2 and PRMT1 FP inh -3.
Cc1nnc(SC2CC(=O)N(c3ccccc3)C2=O)s1 (configuration not stated) was read as ABHD4 inh 8, DAGLB inhibitor 8, rCAG binder -1, HTRA1 inhibitor -7, LEDGF integ inh 2, PRMT1 FP inh 78* and PRMT1 confirm 70*.
For CCc1cc(=O)oc2cc(C)cc(OCC(=O)NC(Cc3ccc(Cl)cc3)C(=O)O)c12 (configuration not stated) the results were ABHD4 inh -3, DAGLB inhibitor 2, rCAG binder 34, HTRA1 inhibitor -3, LEDGF integ inh 0 and PRMT1 FP inh -2.

High-throughput results deposited in PubChem BioAssay by The Scripps Research Institute Molecular Screening Center.
